Source: ChEMBL document CHEMBL1134364, “Antipsoriatic anthrones with modulated redox properties. 5. Potent inhibition of human keratinocyte growth, induction of keratinocyte differentiation, and reduced membrane damage by novel 10-arylacetyl-1,8-dihydroxy-9(10H)-anthracenones” (J Med Chem, 2001)
Each block holds one molecule with its values, some of them ahead of it.

Experiments:
[1] = Partition coefficient (logP); format: physicochemical; conditions: octanol/water
[2] = Concentration required to inhibit 50% growth of HaCaT cells; format: functional, cell-based; conditions: Homo sapiens
Procedure, shortened: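 HaCaT keratinocytes treated for 48 h. Proliferation read by counting dispersed cells under phase-contrast microscope. Growth inhibition tested for significance against control, N = 3, P < 0.01.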

[3] = Induction of Keratinocyte Differentiation in cross-linked envelope assay at 1 uM expressed as difference of the amount of cross-linked protein as a measure of HaCaT keratinocyte differentiation; format: functional, Homo sapiens
Procedure, shortened: (§1)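 HaCaT cultures were 144 h post-confluent; medium replaced, compound added from DMSO stocks diluted in DMEM (final DMSO 0.2%), controls DMSO or medium alone, 48 h. Cells were detached with trypsin/EDTA, lysed in SDS/β-ME, dot-blotted, TCA-heated, Coomassie-stained and scanned. Value is cross-linked protein minus vehicle, per mg protein (Bradford), mean ± SEM of 3 experiments.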

[4] = Induction of Keratinocyte Differentiation in cross-linked envelope assay at 10 uM expressed as difference of the amount of cross-linked protein as a measure of HaCaT keratinocyte differentiation; format: functional, Homo sapiens; procedure, shortened: as §1
[5] = (§2) Induction of Keratinocyte Differentiation in cross-linked envelope assay at 5 uM expressed as difference of the amount of cross-linked protein as a measure of HaCaT keratinocyte differentiation; format: functional, Homo sapiens; procedure, shortened: as §1
[6] = Inhibition of LTB4 biosynthesis in bovine polymorphonuclear leukocytes using nordihydroguaiaretic acid; format: functional, cell-based, Bos taurus
[7] = Deoxyribose degradation activity was measured as hydroxyl radical formation
[8] = (§3) Cytotoxic activity of LDH(mu) release in HaCaT cells was measured after treatment with 2 uM of the compound; format: functional, Homo sapiens
Procedure, shortened: (§4)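 HaCaT cells treated with 2 µM compound. Membrane damage read as lactate dehydrogenase activity (mU) released into the culture medium. N = 3, SD < 10%.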

[9] = tested on: HaCaT; experiment: as §2; format: cell-based; conditions: Homo sapiens; procedure, shortened: as §1
[10] = as §3; format: cell-based; conditions: human; procedure, shortened: as §4
[11] = Cytotoxic activity of LDH(mu) release in HaCaT cells was measured after treatment of 2 uM; format: functional, Homo sapiens; procedure, shortened: as §4

logP [1]: 5.02
IC50 [6]: 7000 nM
Activity [7]: < 0.3
Structure (SMILES): O=C1c2c(O)cccc2C(C(=O)Cc2ccc(-c3ccccc3)cc2)c2cccc(O)c21
IC50 [2]: 2200 nM
Activity [3]: 1.8 ug (mg of protein)-1
Activity [4]: 4.6 ug (mg of protein)-1
Activity [5]: 3.8 ug (mg of protein)-1

logP [1]: 4.54
Structure (SMILES): Cc1ccc(CC(=O)C2c3cccc(O)c3C(=O)c3c(O)cccc32)cc1
IC50 [2]: 700 nM
Activity [3]: 2.1 ug (mg of protein)-1
Activity [4]: 5.1 ug (mg of protein)-1
Activity [5]: 4.2 ug (mg of protein)-1
LDH [8]: 145 MU

logP [1]: 3.58
IC50 [6]: 9000 nM
Structure (SMILES): N#Cc1ccc(CC(=O)C2c3cccc(O)c3C(=O)c3c(O)cccc32)cc1
IC50 [2]: 3200 nM

logP [1]: 4.42
IC50 [6]: 6000 nM
Structure (SMILES): CSc1ccc(CC(=O)C2c3cccc(O)c3C(=O)c3c(O)cccc32)cc1
IC50 [2]: 1600 nM

logP [1]: 4.49
IC50 [6]: 1000 nM
Activity [7]: < 0.3
Structure (SMILES): O=C1c2c(O)cccc2C(C(=O)Cc2ccc(Cl)cc2)c2cccc(O)c21
IC50 [2]: 2200 nM

logP [1]: 4.2
Structure (SMILES): COc1ccccc1CC(=O)C1c2cccc(O)c2C(=O)c2c(O)cccc21
IC50 [2]: 1600 nM
LDH [8]: 125 MU

logP [1]: 4.6
IC50 [6]: 700 nM
Activity [7]: < 0.3
Structure (SMILES): O=C1c2c(O)cccc2C(C(=O)Cc2ccc(Br)cc2)c2cccc(O)c21
IC50 [2]: 2900 nM

IC50 [6]: 500 nM
Structure (SMILES): COc1ccc(CC(=O)C2c3cccc(O)c3C(=O)c3c(O)cccc32)cc1
IC50 [2]: 1100 nM
Activity [3]: 2.3 ug (mg of protein)-1
Activity [4]: 5.8 ug (mg of protein)-1
Activity [5]: 5.3 ug (mg of protein)-1
LDH [8]: 143 MU

logP [1]: 3.29
IC50 [6]: 1000 nM
Activity [7]: 1.43
Structure (SMILES): Nc1ccc(CC(=O)C2c3cccc(O)c3C(=O)c3c(O)cccc32)cc1
IC50 [2]: 1200 nM
Activity [3]: 0 ug (mg of protein)-1
Activity [4]: 6.6 ug (mg of protein)-1
Activity [5]: 6 ug (mg of protein)-1

logP [1]: 4.43
IC50 [6]: 18000 nM
Activity [7]: < 0.3
Structure (SMILES): CC(C(=O)C1c2cccc(O)c2C(=O)c2c(O)cccc21)c1ccccc1 (centres undefined)
IC50 [2]: 1000 nM

logP [1]: 4.8
IC50 [6]: 1500 nM
Activity [7]: < 0.3
Structure (SMILES): O=C1c2c(O)cccc2C(C(=O)Cc2ccc(I)cc2)c2cccc(O)c21
IC50 [2]: 3100 nM

logP [1]: 4.11
IC50 [6]: 11000 nM
Activity [7]: < 0.3
Structure (SMILES): O=C1c2c(O)cccc2C(C(=O)Cc2ccc(F)cc2)c2cccc(O)c21
IC50 [2]: 2600 nM
Activity [3]: 0.6 ug (mg of protein)-1
Activity [4]: 3.5 ug (mg of protein)-1
Activity [5]: 2.4 ug (mg of protein)-1

logP [1]: 4.4
IC50 [6]: 11000 nM
Structure (SMILES): O=C1c2c(O)cccc2C(C(=O)Cc2ccc(C(F)(F)F)cc2)c2cccc(O)c21
IC50 [2]: 1600 nM

logP [1]: 4.74
IC50 [6]: 9000 nM
Structure (SMILES): O=C1c2c(O)cccc2C(C(=O)Cc2ccc(Cl)c(Cl)c2)c2cccc(O)c21
IC50 [2]: 1200 nM

logP [1]: 3.77
IC50 [6]: 9000 nM
Activity [7]: < 0.3
Structure (SMILES): O=C1c2c(O)cccc2C(C(=O)Cc2c[nH]c3ccccc23)c2cccc(O)c21
IC50 [2]: 800 nM
Activity [3]: 1.8 ug (mg of protein)-1
Activity [4]: 6.2 ug (mg of protein)-1
Activity [5]: 4.9 ug (mg of protein)-1
LDH [8]: 174 MU

IC50 [6]: 600 nM
Activity [7]: < 0.3
Structure (SMILES): O=C1c2c(O)cccc2C(C(=O)Cc2ccc(OCc3ccccc3)cc2)c2cccc(O)c21
IC50 [2]: 2400 nM
LDH [8]: 202 MU

logP [1]: 3.91
IC50 [6]: 3000 nM
Activity [7]: 0.45
Structure (SMILES): O=C1c2c(O)cccc2C(C(=O)Cc2ccccc2Nc2c(Cl)cccc2Cl)c2cccc(O)c21
IC50 [2]: 1300 nM
LDH [8]: 247 MU

logP [1]: 4.16
IC50 [6]: 3000 nM
Activity [7]: < 0.3
Structure (SMILES): COc1cccc(CC(=O)C2c3cccc(O)c3C(=O)c3c(O)cccc32)c1
IC50 [2]: 2700 nM

The next lines start with the molecule.

Structure (SMILES): O=C1c2c(O)cccc2C(C(=O)Cc2ccc3c(c2)OCO3)c2cccc(O)c21
logP [1]: 4.06
IC50 [2]: 3300 nM
IC50 [6]: 1000 nM
Activity [7]: < 0.3

Structure (SMILES): COc1ccc(CC(=O)C2c3cccc(O)c3C(=O)c3c(O)cccc32)cc1O
logP [1]: 3.41
IC50 [2]: 1900 nM
IC50 [6]: 8000 nM

Structure (SMILES): O=C1c2ccccc2Cc2ccccc21 [ANTHRONE]
Activity [3]: 0.5 ug (mg of protein)-1
Activity [4]: 0.8 ug (mg of protein)-1
Activity [5]: 0.3 ug (mg of protein)-1

Structure (SMILES): CC(C)(C)c1cc(CC(=O)C2c3cccc(O)c3C(=O)c3c(O)cccc32)cc(C(C)(C)C)c1O
IC50 [2]: 3000 nM
LDH [8]: 199 MU

Structure (SMILES): O=C1c2c(O)cccc2C(C(=O)Cc2ccc([N+](=O)[O-])cc2)c2cccc(O)c21
IC50 [2]: 4700 nM
LDH [8]: 179 MU

Structure (SMILES): O=C1c2c(O)cccc2C(C(=O)Cc2ccc(O)cc2)c2cccc(O)c21
IC50 [2]: 1700 nM
Activity [3]: 2.5 ug (mg of protein)-1
Activity [4]: 6.2 ug (mg of protein)-1
Activity [5]: 5.1 ug (mg of protein)-1
LDH [8]: 173 MU

Structure (SMILES): CN(O)C(=O)Cc1ccc(CC(=O)C2c3cccc(O)c3C(=O)c3c(O)cccc32)cc1
logP [1]: 3.02
IC50 [2]: 700 nM
Activity [3]: 2.8 ug (mg of protein)-1
Activity [4]: 6.2 ug (mg of protein)-1
Activity (ug (mg of protein)-1) [9]: 5.5
LDH [10]: 199 MU
IC50 [6]: 50 nM
Activity [7]: 0.51

Structure (SMILES): CC(C)Cc1ccc(C(C)C(=O)C2c3cccc(O)c3C(=O)c3c(O)cccc32)cc1 (centres undefined)
logP [1]: 5.57
IC50 [2]: 3500 nM

Structure (SMILES): CC(C)(C)OC(=O)Nc1ccc(CC(=O)C2c3cccc(O)c3C(=O)c3c(O)cccc32)cc1
logP [1]: 4.17
IC50 [2]: 1800 nM
IC50 [6]: 2000 nM
Activity [7]: 0.97

Structure (SMILES): CCOc1ccc(CC(=O)C2c3cccc(O)c3C(=O)c3c(O)cccc32)cc1
logP [1]: 4.51
IC50 [2]: 1700 nM
LDH [8]: 142 MU
IC50 [6]: 1000 nM
Activity [7]: < 0.3

Structure (SMILES): COC(=O)c1ccc(CC(=O)C2c3cccc(O)c3C(=O)c3c(O)cccc32)cc1
logP [1]: 4.07
IC50 [2]: 1800 nM
LDH [8]: 164 MU
IC50 [6]: 12000 nM
Activity [7]: < 0.3

Structure (SMILES): CC(C(=O)C1c2cccc(O)c2C(=O)c2c(O)cccc21)c1ccc(C(=O)c2ccccc2)cc1 (centres undefined)
logP [1]: 4.46
IC50 [2]: 900 nM
LDH [8]: 191 MU
IC50 [6]: 9000 nM
Activity [7]: < 0.3

Structure (SMILES): O=C1c2cccc(O)c2C(=O)c2c(O)cccc21 [DANTHRON]
Activity [3]: 0.6 ug (mg of protein)-1
Activity [4]: 0 ug (mg of protein)-1
Activity [5]: -0.1 ug (mg of protein)-1

Structure (SMILES): O=C1c2c(O)cccc2C(Cc2ccccc2)c2cccc(O)c21
Activity [3]: -1 ug (mg of protein)-1
Activity [4]: 0.9 ug (mg of protein)-1
Activity [5]: -0.8 ug (mg of protein)-1

Structure (SMILES): CCOC(=O)c1ccc(CC(=O)C2c3cccc(O)c3C(=O)c3c(O)cccc32)cc1
logP [1]: 4.34
IC50 [2]: 1300 nM
IC50 [6]: 6000 nM
Activity [7]: < 0.3

Structure (SMILES): COc1cccc(COc2ccc(CC(=O)C3c4cccc(O)c4C(=O)c4c(O)cccc43)cc2)c1
logP [1]: 5.19
IC50 [2]: 1000 nM
LDH [8]: 159 MU
IC50 [6]: 1000 nM
Activity [7]: < 0.3

Structure (SMILES): O=C1c2c(O)cccc2Cc2cccc(O)c21 [ANTHRALIN]
IC50 [2]: 700 nM
Activity [3]: 3.7 ug (mg of protein)-1
Activity [4]: 5.8 ug (mg of protein)-1
Activity [5]: 4.9 ug (mg of protein)-1
LDH [11]: 294 MU

Structure (SMILES): CN(C)c1ccc(CC(=O)C2c3cccc(O)c3C(=O)c3c(O)cccc32)cc1
logP [1]: 4.42
IC50 [2]: 1300 nM
IC50 [6]: 6000 nM

Structure (SMILES): COc1ccc(CC(=O)C2c3cccc(O)c3C(=O)c3c(O)cccc32)cc1OC
logP [1]: 3.77
IC50 [2]: 4200 nM
IC50 [6]: 22000 nM
Activity [7]: 0.86

Structure (SMILES): COc1ccc(COc2ccc(CC(=O)C3c4cccc(O)c4C(=O)c4c(O)cccc43)cc2)cc1
logP [1]: 4.91
IC50 [2]: 3200 nM
IC50 [6]: 1500 nM
Activity [7]: < 0.3

Structure (SMILES): CC(C)Oc1ccc(CC(=O)C2c3cccc(O)c3C(=O)c3c(O)cccc32)cc1
logP [1]: 4.59
IC50 [2]: 1800 nM
IC50 [6]: 15000 nM
Activity [7]: < 0.3

Structure (SMILES): CCCCOc1ccc(CC(=O)C2c3cccc(O)c3C(=O)c3c(O)cccc32)cc1
logP [1]: 5.41
IC50 [2]: 1200 nM
Activity [3]: 2.5 ug (mg of protein)-1
Activity [4]: 3.4 ug (mg of protein)-1
Activity [5]: 3.4 ug (mg of protein)-1
IC50 [6]: 1500 nM
Activity [7]: < 0.3

Structure (SMILES): CCCOc1ccc(CC(=O)C2c3cccc(O)c3C(=O)c3c(O)cccc32)cc1
logP [1]: 4.97
IC50 [2]: 1600 nM
LDH [8]: 132 MU
IC50 [6]: 1000 nM
Activity [7]: < 0.3

Structure (SMILES): O=C(O)Cc1ccc(CC(=O)C2c3cccc(O)c3C(=O)c3c(O)cccc32)cc1
logP [1]: 2.84
IC50 [2]: 1700 nM
IC50 [6]: 3000 nM
Activity [7]: 0.93
